The values that follow come from ChEMBL document CHEMBL1671756, “In vitro and in vivo antifungal susceptibilities of the Mucoralean fungus Cunninghamella” (2010).

Active and inactive are the calls of the source. The calls are words filed in the database; no cut-off is given here.

Assay type in all cases: functional, organism-based
In experiment [1] the test system is Cunninghamella bertholletiae. The experiment in a line: Antifungal activity against Cunninghamella bertholletiae UTSCH 05-2275 infected in diabetic OF1 mouse assessed as decreased fungal load in kidney at 80 mg/kg, po qd administered 1 day post infection measured after 4 to 5 days relative to untreated control. Set-up: dose 80 mg/kg. The procedure, abridged:
(§1)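 Male OF1 mice (mean 30 g) made diabetic with a single i.p. dose of streptozocin 210 mg/kg; blood glucose >250 mg/dl at day 10 qualified. Ceftazidime 5 mg/day s.c. given on days 1–7. Challenge by lateral tail vein with 1 × 10⁵ CFU sporangiospores in 0.2 ml saline. Oral dosing once daily for 7 days, starting 1 day after challenge. Untreated controls. Ten mice per group.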

Experiment [2] concerns Cunninghamella bertholletiae. The experiment in a line: Antifungal activity against Cunninghamella bertholletiae UTHSC 05-2275 infected in diabetic OF1 mouse assessed as increase in mouse survival rate at 60 mg/kg, po qd administered 1 day after infection for 7 days relative to untreated control. On the set-up: dose 60 mg/kg. The procedure, abridged:
(§2)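 Male OF1 mice made diabetic with streptozocin 210 mg/kg i.p.; blood glucose above 250 mg/dl at day 10 required. Infected i.v. via the tail vein with 1 × 10⁵ CFU sporangiospores in 0.2 ml saline. Ceftazidime 5 mg/day s.c. on days 1–7. Oral once-daily treatment from day 1 for 7 days; 10 mice per group; followed for 20 days; Kaplan-Meier mean survival time, log-rank test.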

Experiment [3] deals with Cunninghamella bertholletiae. Nature of the experiment: Antifungal activity against Cunninghamella bertholletiae UTSCH 05-2275 infected in diabetic OF1 mouse assessed lung at 60 mg/kg, po qd administered 1 day post infection measured after 4 to 5 days relative to untreated control. On the set-up: dose 60 mg/kg. The procedure, abridged:
as §1

Experiment [4] relates to Cunninghamella bertholletiae. The experiment in a line: Antifungal activity against Cunninghamella bertholletiae UTHSC 05-2275 infected in diabetic OF1 mouse assessed as increase in mouse survival rate at 20 mg/kg, po qd administered 1 day after infection for 7 days relative to untreated control. Set-up: dose 20 mg/kg. The procedure, abridged:
as §2

Experiment [5] relates to Cunninghamella bertholletiae. The experiment in a line: Antifungal activity against Cunninghamella bertholletiae UTHSC 06-1945 infected in neutropenic OF1 mouse assessed as decreased fungal load in brain at 60 mg/kg, po qd administered 1 day post infection measured after 4 to 5 days relative to untreated control. Set-up: dose 60 mg/kg. The procedure, abridged: (§3)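 Neutropenic male OF1 mice (cyclophosphamide 200 mg/kg i.p. plus 5-fluorouracil 150 mg/kg i.v., day −1) were given 1 × 10⁴ CFU sporangiospores i.v. in 0.2 ml saline. Treatment from 24 h: 0.8 mg/kg i.v. or oral doses once daily; 10 mice per group. Killed at day 5 (day 4 if moribund). About half of brain, lungs and kidneys homogenized in saline; 10-fold dilutions plated on PDA for 24 h at 35°C; log₁₀ CFU/g tissue.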

Experiment [6] relates to Cunninghamella bertholletiae. Nature of the experiment: Antifungal activity against Cunninghamella bertholletiae UTSCH 05-2275 infected in diabetic OF1 mouse assessed as decreased fungal load in brain at 80 mg/kg, po qd administered 1 day post infection measured after 4 to 5 days relative to untreated control. Set-up: dose 80 mg/kg. The procedure, abridged: (§4)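 Diabetic male OF1 mice (streptozocin 210 mg/kg i.p.; glucose above 250 mg/dl) were challenged i.v. with 1 × 10⁵ CFU sporangiospores. Oral once-daily dosing from day 1 for 7 days; 10 mice per group. Killed at day 5 (day 4 if moribund). About half of each organ homogenized in saline; serial 10-fold dilutions plated on PDA for 24 h at 35°C; log₁₀ CFU/g tissue.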

Experiment [7] relates to Cunninghamella bertholletiae. Nature of the experiment: Antifungal activity against Cunninghamella bertholletiae UTSCH 05-2275 infected in diabetic OF1 mouse assessed as decreased fungal load in lung at 60 mg/kg, po qd administered 1 day post infection measured after 4 to 5 days relative to untreated control. Set-up: dose 60 mg/kg. The procedure, abridged:
as §1

The subject of experiment [8] is Cunninghamella bertholletiae. The experiment in a line: Antifungal activity against Cunninghamella bertholletiae UTSCH 05-2275 infected in diabetic OF1 mouse assessed as decreased fungal load in lung at 40 mg/kg, po qd administered 1 day post infection measured after 4 to 5 days relative to untreated control. On the set-up: dose 40 mg/kg. The procedure, abridged: as §1

The subject of experiment [9] is Cunninghamella bertholletiae. The experiment in a line: Antifungal activity against Cunninghamella bertholletiae UTHSC 05-2275 infected in neutropenic OF1 mouse assessed as decreased fungal load in brain at 40 mg/kg, po qd administered 1 day post infection measured after 4 to 5 days relative to untreated control. Set-up: dose 40 mg/kg. The procedure, abridged:
as §3

In experiment [10] the test system is Cunninghamella bertholletiae. The experiment in a line: Antifungal activity against Cunninghamella bertholletiae UTSCH 05-2275 infected in diabetic OF1 mouse assessed as decreased fungal load in kidney at 60 mg/kg, po qd administered 1 day post infection measured after 4 to 5 days relative to untreated control. Set-up: dose 60 mg/kg. The procedure, abridged:
as §4

The subject of experiment [11] is Cunninghamella bertholletiae. The experiment in a line: Antifungal activity against Cunninghamella bertholletiae UTHSC 05-2275 infected in neutropenic OF1 mouse assessed as increase in mouse survival rate at 0.8 mg/kg, iv qd administered 1 day after infection for 7 days relative to untreated control. Set-up: dose 0.8 mg/kg. The procedure, abridged:
(§5)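 Male OF1 mice (~30 g) were made neutropenic with cyclophosphamide 200 mg/kg i.p. plus 5-fluorouracil 150 mg/kg i.v. 1 day before challenge. Challenge was 1 × 10⁴ CFU sporangiospores in 0.2 ml saline via the lateral tail vein. Mice got ceftazidime 5 mg/day s.c. on days 1–7. Dosing started 24 h post-challenge for 7 days. There were 10 mice/group, observed daily for 20 days. Kaplan-Meier analysis with log-rank test.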

Experiment [12] relates to Cunninghamella bertholletiae. Nature of the experiment: Antifungal activity against Cunninghamella bertholletiae UTHSC 04-2581 infected in neutropenic OF1 mouse assessed as increase in mouse survival rate at 0.8 mg/kg, iv qd administered 1 day after infection for 7 days relative to untreated control. On the set-up: dose 0.8 mg/kg. The procedure, abridged: as §5
In experiment [13] the test system is Cunninghamella bertholletiae. The experiment in a line: Antifungal activity against Cunninghamella bertholletiae UTHSC 06-1945 infected in neutropenic OF1 mouse assessed as increase in mouse survival rate at 0.8 mg/kg, iv qd administered 1 day after infection. On the set-up: dose 0.8 mg/kg. The procedure, abridged: as §5

Turning to `CC[C@@H]([C@H](C)O)n1ncn(-c2ccc(N3CCN(c4ccc(OC[C@@H]5CO[C@@](Cn6cncn6)(c6ccc(F)cc6F)C5)cc4)CC3)cc2)c1=O` [POSACONAZOLE], the result in experiment [1], in [2], in experiment [3], in experiment [5], in experiment [6] and in [7] was Active. Besides, the result in experiment [9] and in experiment [10] was Active. Further, the outcome in experiment [4] and in experiment [8] was inactive.

For `C[C@@H]1[C@H](O)[C@@H](C)/C=C/C=C/C=C/C=C/C=C/C=C/C=C/[C@H](O[C@@H]2O[C@H](C)[C@@H](O)[C@H](N)[C@@H]2O)C[C@@H]2O[C@](O)(C[C@@H](O)C[C@@H](O)[C@H](O)CC[C@@H](O)C[C@@H](O)CC(=O)O[C@H]1C)C[C@H](O)[C@H]2C(=O)O` [AMPHOTERICIN B], the outcome in [11] and in experiment [12] was Active. Moreover, the result in [13] was inactive.
